From ChEMBL document CHEMBL1133118 (J Med Chem, 2000)
One block for each molecule: values may come before it.

Assays:
Adenosine receptor A2b [1] = target: T1, Adenosine receptor A2b (Homo sapiens, UniProt P29275); assay: Displacement of [3H]DPCPX from Adenosine A2b receptor expressed in […]; range 1770-2327; type: cell-based
T1 sequence (P29275 whole entry): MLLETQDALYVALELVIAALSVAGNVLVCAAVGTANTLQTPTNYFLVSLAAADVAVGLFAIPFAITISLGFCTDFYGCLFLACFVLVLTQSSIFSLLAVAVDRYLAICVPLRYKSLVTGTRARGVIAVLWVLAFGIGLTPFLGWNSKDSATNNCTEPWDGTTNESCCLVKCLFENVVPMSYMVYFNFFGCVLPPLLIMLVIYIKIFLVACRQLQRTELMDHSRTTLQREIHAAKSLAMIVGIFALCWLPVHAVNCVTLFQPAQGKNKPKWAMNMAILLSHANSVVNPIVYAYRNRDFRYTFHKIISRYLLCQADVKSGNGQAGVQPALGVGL

[2] = target: T2, Adenosine receptor A3 (Homo sapiens) (UniProt P0DMS8); assay: Percent reversal of 100 nM IB-MECA-inhibited cAMP accumulation in CHO cells expressing human adenosine A3 receptor at 1 uM; range 73-110; type: functional, cell-based
T2 sequence (whole entry): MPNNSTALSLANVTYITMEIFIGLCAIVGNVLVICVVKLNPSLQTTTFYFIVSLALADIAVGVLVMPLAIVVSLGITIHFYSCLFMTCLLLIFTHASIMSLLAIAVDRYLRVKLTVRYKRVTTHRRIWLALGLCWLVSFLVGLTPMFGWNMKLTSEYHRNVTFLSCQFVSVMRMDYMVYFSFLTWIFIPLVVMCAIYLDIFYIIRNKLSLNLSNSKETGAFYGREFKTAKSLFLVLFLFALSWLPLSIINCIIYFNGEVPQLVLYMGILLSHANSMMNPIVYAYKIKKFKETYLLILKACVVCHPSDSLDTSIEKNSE
Outline: (§1)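 CHO cells stably expressing human A3 receptor; membranes in 50 mM Tris HCl, 10 mM MgCl2, 1 mM EDTA pH 7.4 with 5 μM GTP, 0.5 mM […] and 2.0 IU/mL adenosine deaminase. Preincubated 10 min at 37 °C, then IB-MECA (100 nM) and/or antagonist with 1 mM ATP and 10 μM forskolin for 10 min. Boiled 2 min. cAMP read by [3H]cAMP competition with adrenal binding protein.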

Adenosine receptor A2a [3] = target: T3, Adenosine receptor A2a (Homo sapiens, UniProt P29274); assay: Displacement of [3H]-SCH- 58261 from human adenosine A2A receptor expressed in CHO cells; range 150-207; type: cell-based
T3 sequence (P29274 whole entry): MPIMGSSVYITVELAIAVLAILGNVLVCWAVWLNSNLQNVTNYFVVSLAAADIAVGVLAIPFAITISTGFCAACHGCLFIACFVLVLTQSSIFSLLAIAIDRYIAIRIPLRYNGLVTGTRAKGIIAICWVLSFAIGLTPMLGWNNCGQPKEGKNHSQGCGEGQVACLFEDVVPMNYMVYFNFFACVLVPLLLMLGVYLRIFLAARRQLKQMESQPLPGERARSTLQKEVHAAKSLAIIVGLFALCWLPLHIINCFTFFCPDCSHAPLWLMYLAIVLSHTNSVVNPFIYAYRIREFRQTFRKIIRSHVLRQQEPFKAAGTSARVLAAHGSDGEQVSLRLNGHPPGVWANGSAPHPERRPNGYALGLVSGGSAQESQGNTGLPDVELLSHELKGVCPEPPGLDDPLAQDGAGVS

[4] = target: Adenosine receptors; A2b & A3 (Homo sapiens) (UniProt P29275+P0DMS8); assay: Ratio of binding affinity of human A2B receptor to that of human A3 receptor; type: protein assay
Outline: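 Ki ratio, n=3-6, 6–8 concentrations. A2B in HEK-293 membranes (20 μg): 40 nM [3H]DPCPX, 50 mM Tris HCl, 10 mM MgCl2, 1 mM EDTA, 0.1 mM benzamidine pH 7.4, 2 IU/mL adenosine deaminase, 60 min at 25 °C, nonspecific with 100 μM NECA. A3 in CHO membranes (50 μg): 1 nM [3H]MRE3008-F20, 120 min at 4 °C.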

Adenosine receptor A1 [5] = target: T4, Adenosine receptor A1 (Homo sapiens, UniProt P30542); assay: Displacement of [3H]-DPCPX from human adenosine A1 receptor expressed in CHO cells; […]; type: cell-based
T4 sequence (P30542 whole entry): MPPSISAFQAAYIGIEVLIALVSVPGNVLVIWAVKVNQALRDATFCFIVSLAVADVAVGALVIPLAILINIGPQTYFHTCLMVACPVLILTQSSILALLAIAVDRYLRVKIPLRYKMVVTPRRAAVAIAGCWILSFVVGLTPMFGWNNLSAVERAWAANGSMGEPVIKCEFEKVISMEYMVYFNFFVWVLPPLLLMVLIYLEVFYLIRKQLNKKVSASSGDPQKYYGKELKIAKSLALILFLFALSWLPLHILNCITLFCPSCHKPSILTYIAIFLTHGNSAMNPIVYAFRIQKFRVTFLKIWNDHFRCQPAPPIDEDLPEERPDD

[6] = target: Adenosine receptors; A1 & A3 (Homo sapiens) (UniProt P30542+P0DMS8); assay: Ratio of binding affinity of human A1 receptor to that of human A3 receptor; type: protein assay
Outline: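 Ki ratio from displacement in CHO membranes, 6–8 concentrations, n=3-6, filtration counting. A1: 1 nM [3H]DPCPX, 50 μg protein, 120 min at 25 °C, nonspecific with 10 μM CHA. A3: 1 nM [3H]MRE3008-F20, 50 μg protein, Tris/10 mM MgCl2 pH 7.4, 120 min at 4 °C, nonspecific with 1 μM MRE3008-F20.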

Adenosine receptor A3 [7] = target: T5, Adenosine receptor A3 (Homo sapiens, UniProt P0DMS8); assay: Displacement of [3H]MRE3008-F20 from human adenosine A3 receptor expressed in CHO cells; range 0.32-0.74; type: cell-based
T5 sequence (P0DMS8 whole entry): T2 sequence (whole entry)

Adenosine receptor A3 [8] = target: T5, Adenosine receptor A3; assay: Inhibition of cAMP accumulation in CHO cells expressing human adenosine A3 receptor; range 3.5-7.6; type: functional, cell-based
[9] = target: T2, Adenosine receptor A3 (Homo sapiens); settings: CHO, 1 uM
Adenosine receptor A2a [10] = target: T3, Adenosine receptor A2a; assay: Displacement of [3H]-SCH- 58261 from human adenosine A2A receptor expressed in CHO cells; range 70-130; type: cell-based
Outline: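 Membranes from CHO cells stably expressing human A2A receptor, grown in DMEM/F12 without nucleosides, resuspended in 50 mM Tris HCl, 10 mM MgCl2, pH 7.4; 50 μg protein/assay. Competition with [3H]SCH 58261 at 6–8 or more compound concentrations, 60 min at 25 °C; nonspecific binding with 50 μM NECA. Filtration on GF/B filters, scintillation counting; n=3-6.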

Adenosine receptor A3 [11] = target: T5, Adenosine receptor A3; assay: Displacement of [3H]MRE3008-F20 from human adenosine A3 receptor expressed in CHO cells; range 0.52-0.68; type: cell-based
Adenosine receptor A3 [12] = target: T5, Adenosine receptor A3; assay: Inhibition of cAMP accumulation in CHO cells expressing human adenosine A3 receptor; range 3.0-6.9; type: functional, cell-based
Adenosine receptor A1 [13] = target: T4, Adenosine receptor A1; assay: Displacement of [3H]-DPCPX from human adenosine A1 receptor expressed in CHO cells; range 213-281; type: cell-based
Adenosine receptor A2b [14] = target: T1, Adenosine receptor A2b; assay: Displacement of [3H]DPCPX from Adenosine A2b receptor expressed in […]; range 56-89; type: cell-based
Adenosine receptor A3 [15] = target: T5, Adenosine receptor A3; assay: Displacement of [3H]MRE3008-F20 from human adenosine A3 receptor expressed in CHO cells; range 34-76; type: cell-based
Adenosine receptor A1 [16] = target: T4, Adenosine receptor A1; assay: Displacement of [3H]DPCPX from human adenosine A1 receptor expressed in CHO cells; range 2894-3460; type: cell-based
Adenosine receptor A2b [17] = target: T1, Adenosine receptor A2b; assay: Displacement of [3H]DPCPX from Adenosine A2b receptor expressed in CHO cells; type: cell-based
Adenosine receptor A2a [18] = target: T3, Adenosine receptor A2a; assay: Displacement of [3H]-SCH- 58261 from human adenosine A2A receptor expressed in CHO cells; type: cell-based
[19] = target: T2, Adenosine receptor A3 (Homo sapiens); assay: Percentage of blockade by 1 uM of the inhibition by 100 nM IB-MECA-inhibited cAMP accumulation in CHO cells expressing human adenosine A3 receptor.; type: functional, cell-based; outline: as §1
Adenosine receptor A3 [20] = target: T5, Adenosine receptor A3; assay: biochemical
Adenosine receptor A2b [21] = target: T1, Adenosine receptor A2b; assay: Displacement of [3H]DPCPX from Adenosine A2b receptor expressed in […]; range 1681-1961; type: cell-based
Adenosine receptor A1 [22] = target: T4, Adenosine receptor A1; assay: Displacement of [3H]DPCPX from human adenosine A1 receptor expressed in CHO cells; range 327-462; type: cell-based
Adenosine receptor A2a [23] = target: T3, Adenosine receptor A2a; assay: Displacement of [3H]-SCH- 58261 from human adenosine A2A receptor expressed in CHO cells; range 3420-3788; type: cell-based
Adenosine receptor A2a [24] = target: T3, Adenosine receptor A2a; assay: Displacement of [3H]-SCH- 58261 from human adenosine A2A receptor expressed in CHO cells; range 1220-1590; type: cell-based
Adenosine receptor A1 [25] = target: T4, Adenosine receptor A1; assay: Displacement of [3H]DPCPX from human adenosine A1 receptor expressed in CHO cells; range 928-1297; type: cell-based
Adenosine receptor A3 [26] = target: T5, Adenosine receptor A3; assay: biochemical; remark: listed apart in the source
Adenosine receptor A2b [27] = target: T1, Adenosine receptor A2b; assay: Displacement of [3H]DPCPX from Adenosine A2b receptor expressed in […]; range 226-301; type: cell-based
Adenosine receptor A3 [28] = target: T5, Adenosine receptor A3; assay: Inhibition of cAMP accumulation in CHO cells expressing human adenosine A3 receptor; range 1.7-4.2; type: functional, cell-based
[29] = target: T2, Adenosine receptor A3 (Homo sapiens); settings: CHO, 1 uM; remark: listed apart in the source

Compound: C=CCn1cc2c(nc(NC(=O)Nc3ccc(OC)cc3)n3nc(-c4ccco4)nc23)n1
Ki (Adenosine receptor A2b [1]): 2030 nM | inhibition [2]: 90% | Ki (Adenosine receptor A2a [3]): 176 nM | Ratio [4]: 4230 | Ki (Adenosine receptor A1 [5]): 1530 nM | Ratio [6]: 3190 | Ki (Adenosine receptor A3 [7]): 0.48 nM | IC50 (Adenosine receptor A3 [8]): 5.1 nM

Compound: O=C(Nc1cccc(Cl)c1)Nc1nc2nn(CCc3cccc4ccccc34)cc2c2nc(-c3ccco3)nn12
Ki (Adenosine receptor A3 [15]): 51 nM | Ki (Adenosine receptor A1 [16]): 3160 nM | Ki (Adenosine receptor A2b [17]): > 10000 nM | Ki (Adenosine receptor A2a [18]): > 10000 nM | Ratio [4]: > 196 | Ratio [6]: 62 | inhibition [19]: 40%

Compound: COc1ccc(NC(=O)Nc2nc3nn(C)cc3c3nc(-c4ccco4)nn23)cc1
Ki (Adenosine receptor A2a [24]): 1390 nM | Ki (Adenosine receptor A1 [25]): 1100 nM | Ratio [4]: 1300 | Ki (Adenosine receptor A3 [26]): 0.2 nM | Ki (Adenosine receptor A2b [27]): 261 nM | Ratio [6]: 5480 | IC50 (Adenosine receptor A3 [28]): 2.7 nM | inhibition [29]: 94%

Further lines, results first:

inhibition [9]: 85% | Ki (Adenosine receptor A2a [10]): 95 nM | Ki (Adenosine receptor A3 [11]): 0.6 nM | Ratio [4]: 116 | IC50 (Adenosine receptor A3 [12]): 4.5 nM | Ratio [6]: 408 | Ki (Adenosine receptor A1 [13]): 245 nM | Ki (Adenosine receptor A2b [14]): 70 nM
Compound: CCCCn1cc2c(nc(NC(=O)Nc3cccc(Cl)c3)n3nc(-c4ccco4)nc23)n1

Ki (Adenosine receptor A3 [20]): 71 nM | Ratio [4]: 26 | Ratio [6]: 5.5 | Ki (Adenosine receptor A2b [21]): 1820 nM | inhibition [19]: 32% | Ki (Adenosine receptor A1 [22]): 389 nM | Ki (Adenosine receptor A2a [23]): 3600 nM
Compound: O=C(Nc1cccc(Cl)c1)Nc1nc2nn(CCc3cc(Br)c(Br)cc3Br)cc2c2nc(-c3ccco3)nn12
